From the RNAGym collection of RNA variant scans (doi:10.1126/science.aae0568)
Fewer inactive variants are shown than the library holds.

B1: tRNA (parent)
chain: GUUCCGUUGGCGUAAUGGUAACGCGUCUCCCUCCUAAGGAGAAGACUGCGGGUUCGAGUCCCGUACGGAACG

Variants of: B1
Assay: yeast fitness relative to wild type (ratio to wild type); higher = fitter; tRNA-Arg(CCU), competitive growth, 37 C, YPD
Procedure, shortened: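 Start and end populations of a pooled competition were compared by 100-nucleotide paired-end sequencing of gene amplicons. The Saccharomyces cerevisiae strains carried tRNA-Arg(CCU) gene variants at the native genomic locus, synthesised with a 3% per-site mutation rate at 69 sites, and competed in YPD at 37°C for 24 hours in six parallel replicates. Darwinian fitness relative to wild type was based on the change in genotype frequencies. Genotypes required ≥ 100 starting reads, and estimates < 0.5 were set to 0.5.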

Variant | yeast fitness
A15U C22G C27U A36C G39C G48C G63U A70U | ≤ 0.5
A15G C62G C66U | 0.535
A15G C62G C66G | ≤ 0.5
A15G G44U A57U G58A C66G | ≤ 0.5
A15U U16G C55A A57C U59C A65G | ≤ 0.5
A15G G48C G51A A65C | ≤ 0.5
A15G U28C A37C A70U | ≤ 0.5
A15U C22A G23A C24A | ≤ 0.5
A15U C22U A57C | ≤ 0.5
A15U C27G U28C C62G | 0.534
A15G G17A C30A | 0.529
A15G U19G A40G | 0.582
A15U A42U C46G C61G | 0.652
A15U A42G C46G C61A | ≤ 0.5
A15G G44C A65C | ≤ 0.5
A15G G48A C66U | 0.747
A15U A20G U35C G48U C55G | ≤ 0.5
A15G G18A C49A | ≤ 0.5
A15U C24G A42C C62U | ≤ 0.5
A15U G23C C33A | ≤ 0.5
A15G G23A G48A | 0.675
A15U A45U C46G | ≤ 0.5
A15G G17C C61A | ≤ 0.5
A15U A45C | 0.803

Variant | yeast fitness
A15U A57U A70C | ≤ 0.5
A15U C22G G25A C31U A57C U64A G68A | ≤ 0.5
A15U A36U G41A | ≤ 0.5
A15U G23A C24G C29U C61A A69G | ≤ 0.5
A15G G41C A43C G67A | 0.535
A15G U54G C55U | 0.561
A15U A65G C66A G67C | ≤ 0.5
A15G G18A G48C C61A | ≤ 0.5
A15U G25C G67A | ≤ 0.5
A15U G41C | 0.784
A15G U54C C66A | ≤ 0.5
A15G G51A A70U | 0.533
A15G G17A | 0.881
A15U C27G U28G G67C | ≤ 0.5
A15U G17A U53C C66U A69U | ≤ 0.5
A15G G52A G67U | ≤ 0.5
A15G U35A A65C | ≤ 0.5
A15G G25A U28C U35A G38A C46G C62U | 0.527
A15U C22G C27G A42C G63C | ≤ 0.5
A15G G23C C30A A42C G51C C61A G67A | ≤ 0.5
A15G G38C C49U | 0.544
A15G U26G C30U A40U G52A | ≤ 0.5
A15U C22G G58C G68A | ≤ 0.5
A15G U28G A42U G48A G67A | ≤ 0.5

Variant | yeast fitness
A15G U19C C29U A37G | ≤ 0.5
A15U C24U U64C | ≤ 0.5
A15G G17A A21C | ≤ 0.5
A15U C27G C62A C66A | ≤ 0.5
A15G G41A A43U G50C | ≤ 0.5
A15U G56C G67U | ≤ 0.5
A15U C24G C30U A57U | 0.832
A15G C55G G56U G68C | ≤ 0.5
A15G U35A A57G | ≤ 0.5
A15G C61A C62G G68A | ≤ 0.5
A15G C49G C66G G67C | ≤ 0.5
A15U G68C | 0.671
A15G G23C C30A A42C G44A G51C | ≤ 0.5
A15G G18A | 0.793
A15G G18U | 0.75
A15G G17A C49U | 0.687
A15G C31U G58A | 1.03
A15U A21C G23C C55A | ≤ 0.5
A15U C22U G39C | ≤ 0.5
A15G G17A C29G C31U A65G C66G | 0.552
A15U C46U C66U A69G | ≤ 0.5
A15G C62U A69C | 0.829
A15U G63A | 0.675
A15G G50A | 0.929

Variant | yeast fitness
A15U C24U A40U G41C U64C | 0.647
A15G U35A | 0.602
A15U U19A A20G A40U A43U C60G C62U | 0.518
A15G C60G C62U | ≤ 0.5
A15G G50A G58C C66U | ≤ 0.5
A15G C34G A37U C49G | ≤ 0.5
A15G G39C C46U | 0.689
A15U G18A G58A | ≤ 0.5
A15G U19G A69C | 0.721
A15U C27U C34U G41C U47G | 0.555
A15G C34G | 0.636
A15G U32G A40C | ≤ 0.5
A15U A20C C27U | 0.748
A15G C34U A40U | ≤ 0.5
A15U C29G G48A A69U | ≤ 0.5
A15G C66U | 0.887
A15G C66A | 0.657
A15U A21G C29U G44C C55A G56C | ≤ 0.5
A15U A40U G68C | 0.627
A15U C22G C31U C46G G63A | ≤ 0.5
A15U C34G A69U | ≤ 0.5
A15G U35A A70U | 0.572
A15G U32C A37G C55A | ≤ 0.5
A15G U19A A69U | 0.729

Variant | yeast fitness
A15G G23C C30A A42C G51C | 0.537
A15U G41C G56C | ≤ 0.5
A15G C49G C62G | ≤ 0.5
A15U C27U C66A | ≤ 0.5
A15G G23C G38C C49U | ≤ 0.5
A15G U26G G41A G56A | ≤ 0.5
A15G G18A C46U | 0.645
A15G C34U G41C C49U | ≤ 0.5
A15U A20G A43C | 0.593
A15U A40G | 0.598
A15U A40C | 0.723
A15G U54A G63C | 0.631
A15U A37G A42C C49G C61U | ≤ 0.5
A15U G17A C29G | ≤ 0.5
A15U G38A C46G G56C | ≤ 0.5
A15U A37G C66G | ≤ 0.5
A15U G38C G50C C60U | ≤ 0.5
A15G G39C | 0.736
A15U A42C A43C | 0.561
A15U C27G C49A | 0.518
A15U U19A A20G G41A C60G A65G | ≤ 0.5
A15U G18A C27A | 1.03
A15G U26G G41C A43C | ≤ 0.5
A15U A43C | 0.825

Variant | yeast fitness
A15U A20G U28G C33U | ≤ 0.5
A15U A43G U59C | 0.53
A15U C24G A42C | ≤ 0.5
A15U C27G U54A | ≤ 0.5
A15U G52C | ≤ 0.5
A15U G52A | 0.606
A15U C29A G48C | ≤ 0.5
A15U G23A A45G | ≤ 0.5
A15G G25C G48A | 0.637
A15G U19A U28A C55A A65U | ≤ 0.5
A15U C24U A43C | 0.573
A15G U47C | 0.896
A15G U47A | 0.916
A15G U47G | 0.782
A15G G56A | 0.971
A15U C22G C31U A57C U64A G68A | 0.553
A15G G44C A57U | ≤ 0.5
A15G G25A C27A G50A | 0.592
A15G C46U | 0.987
A15G C46A | 0.884
A15G G23C G38C G52C U54C G58A | ≤ 0.5
A15U C29A C31G C60G | 0.618
A15U A65G | 0.649
A15U A65U | 0.775

Variant | yeast fitness
A15U C22G G52A | ≤ 0.5
A15U C22G G52C | 0.529
A15U C49G G68C | ≤ 0.5
A15U C22G C31U C46G U54A | ≤ 0.5
A15G C33U A45U C62A | ≤ 0.5
A15G U19G A42G | 0.702
A15G G48A | 0.879
A15G G48C | 0.841
A15U G67A | 0.654
A15U G67C | 0.657
A15U U19A G41C C55G C66G | ≤ 0.5
A15U C31G G50C G58C | 0.588
A15U A43G G56C C60U | ≤ 0.5
A15U U16A C22G C60U | ≤ 0.5
A15U A21C C24G C29U A42C C55A | ≤ 0.5
A15U G48A | 0.763
A15U C24U C27U G67A | ≤ 0.5
A15U C46A U59C | ≤ 0.5
A15U C24U A37G | ≤ 0.5
A15U G58C A70U | 0.643
A15U A37G | 0.66
A15U A37C | 0.678
A15G C34U A36G | 0.563
